Screens as filed in PubChem.
A selection: hits, their analogues and other compounds. The true share with any hit is near 4.4%.
HIF act: HIF pathway transcriptional activation | AID 1910 | U2OS HRE-luciferase reporter, luminescence; normalized: DMSO 0%, desferrioxamine 100% | activation, % at 7.5 µM (by protocol) | actives 0.32% (n = 300,000);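 active means mean activation of at least 10% of the iron chelator positive control signal, with at least half of replicates also reaching 10%; inconclusive means mean and replicate majority disagree about reaching 10%; inactive means mean and most replicates under 10%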
Calb FLC: C. albicans growth modulation with fluconazole; actives 0.57% (n = 300,000); AID 1979; growth inhibition, % (test concentration not listed); C. albicans CaCi-2 (fluconazole-resistant clinical isolate) + fluconazole, Alamar Blue growth, 48 h;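 active means growth inhibition above about 58% in most replicates, limit read from the data, passing the limit was not always enough; inconclusive means exactly half the replicates above a set limit; inactive means most replicates below a set limit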;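 further: all wells also contain fluconazole at 8 µg/ml as a sub-toxic cotreatment; 0% = median of DMSO wells and 100% = median of geldanamycin control wells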
HSF-1 act: increases HSF-1 driven luciferase reporter signal; activation, % at 9 µM; NIH3T3-HGL HSF-1 luciferase reporter, MG132, 8 h; 100% = twice DMSO control signal; actives 1.7% (n = 300,000);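 active means mean replicate activation of at least 50% with a set share of replicates each reaching 50%; inconclusive means only one of those two conditions met; inactive means mean below 50% and too few replicates reaching it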;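 further: 0% = median of the neutral control wells and 100% = twice that signal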
T cruzi repl: T. cruzi replication inhibition | T. cruzi beta-gal in NIH3T3, luminescence, 90 h | actives 1.4% (n = 300,000) | inhibition, % (concentration not given with the values);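 active means mean inhibition across valid replicates above about 55%, limit read from the data; inconclusive means mean below that limit but half or more replicates reach it; inactive means mean below it, under half of replicates reach it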;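 further: signal also drops with host cell toxicity which is not excluded here; 0% = plate median of DMSO wells and 100% = zero luminescence signal; higher percent means less beta-gal luminescence so fewer parasites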
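System: NIH/3T3 fibroblasts plus reporter T. cruzi. Medium: DMEM plus 2% FBS. Probe or stimulus: 5000 reporter trypomastigotes per well. Compound: single 50 nL compound addition per well in DMSO. Incubation: co-culture of at least 90 h after 3 h attachment. Detection: GalScreen β-gal luminescence, detergent lysis, 60 min. Evaluation: parasite load inhibition, %.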
HSF1 inh: HSF1 inhibition. activity change, negative = inhibition, % at 7.5 µM (by protocol). NIH3T3-HGL HSE-luciferase, MG132-induced, luminescence 8 h; stronger effect = lower value. actives 0.77% (n = 300,000);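 active means more than half of replicate wells show activity change below -50%, luminescence cut by over half; inconclusive means some wells, but at most half, below -50%; inactive means no replicate well below -50%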;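 further: luciferase reports HSF-1 transcriptional activity via heat shock element; 0% = median of DMSO wells and -100% = zero luminescence signal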
The depositor's hits bear a star; ? = inconclusive; . = no result given.

SMILES | HIF act | Calb FLC | HSF-1 act | T cruzi repl | HSF1 inh
Cc1cc(=O)oc2cc(OCc3ccccc3)ccc12 | 0.7 | 5.5 | 58.0* | -0.5 | 38.2
Cc1ccc(C(=O)Nc2sc(C)c(-c3ccccc3)c2C(N)=O)cc1[N+](=O)[O-] | -0.7 | 2.3 | -83.4 | 22.7 | -81.5*
COc1cc(C(=O)N(C)C2CCCN(Cc3ccccc3F)C2)cc(OC)c1OC (stereo unspecified) | 0.2 | 2.2 | -81.2 | 0.7 | -76.8*
COc1ccc(NC(=O)c2ccc3c(c2)N(C)CCS3)cc1 | 3.1 | -16.3 | 14.1 | 16.9 | 21.7
Cc1c(S(=O)(=O)N(C)C2CCCCC2)c(=O)n(C)c(=O)n1C | 0.0 | -1.7 | -7.0 | -11.0 | -5.1
N/C(=N\OC(=O)c1ccc2ccccc2c1)c1ccccn1 | -3.7 | 18.2 | -88.5 | 13.0 | -85.4*
CCN1CCN(c2cc(C)c3cc(NC(=S)N4CCCCC4)ccc3n2)CC1 | 2.9 | ? | -33.6 | 57.7* | -26.3
COc1ccc(C(=O)NCCS(=O)(=O)NCc2ccc(F)cc2)cc1 | -0.1 | 5.3 | 8.4 | -7.6 | -1.9
Cn1c2c(c(=O)n(C)c1=O)C(CC(=O)Nc1ccccc1F)C(=O)N2 (stereo unspecified) | 0.1 | -4.0 | 1.4 | 6.0 | -0.3
CCC(CC)c1nnc(NC(=O)CCCN2C(=O)c3ccccc3C2=O)s1 | 0.5 | 0.8 | -10.6 | -1.3 | -2.2
CCc1ccccc1Nc1ncnc2ccccc12 | 0.0 | 3.1 | 10.8 | 22.2 | -8.8
CN(C)CCOc1ccc(/C(=C(/CCCl)c2ccccc2)c2ccccc2)cc1 | 0.2 | . | -6.1 | 62.4* | 14.0
CN1CCN(CCCNC(=O)c2ccc(/C=C3/Sc4ccccc4N(Cc4cccc(Cl)c4)C3=O)cc2)CC1 | 0.0 | 19.6 | 9.6 | 57.7* | 1.2
CC(=O)NC(CC(=O)NCCCn1ccc2ccccc21)c1ccccc1 (stereo unspecified) | 0.2 | 0.7 | -0.7 | -4.1 | -5.9
CN(C)CCCN(C(=O)COc1ccccc1)c1nc2ccc(F)cc2s1 | . | -8.4 | . | 47.4 | .
O=C1/C(=C/c2cccnc2)CC/C1=C\c1cccnc1 | 0.2 | 10.1 | -7.3 | 1.8 | -5.9
COc1ccccc1N1CCN(Cc2ccc(OC)c(OC)c2OC)CC1 | 0.8 | -25.5 | -3.5 | 16.4 | -3.5
CCOC(=O)C1CCCN(C(=O)c2cccc(S(=O)(=O)N(Cc3ccccc3)c3ccccc3OC)c2)C1 (stereo unspecified) | -0.4 | 2.4 | 16.4 | 55.7* | 9.6
CC(=O)Nc1cc(C(=O)NCCN2CCN(Cc3ccccc3)CC2)ccc1Sc1ccc(C)cc1 | 0.6 | 6.3 | 0.0 | 6.4 | -0.3
O=C(CN1CCN(Cc2ccccc2Cl)CC1)N/N=C/C=C/c1ccco1 | -0.1 | -6.3 | 39.0 | -38.3 | 8.0
CCn1ncc(CN2CCCC(CNC(=O)c3ccc(F)cc3)C2)c1C (stereo unspecified) | 0.0 | -3.3 | -6.8 | 73.4* | -7.7
Cc1cc(C(=O)NCC23CC4CC(CC(C4)C2)C3)c(C)o1 | -0.4 | 4.7 | 5.1 | 61.1* | 1.9
Cc1cccc(Cl)c1OCCCCn1ccnc1 | 0.3 | -32.7 | -5.6 | 65.6* | -7.3
O=C(Nc1ccc([N+](=O)[O-])cc1)Nc1ccc(N2CCOCC2)c2nonc12 | 0.4 | -4.7 | 9.4 | 71.0* | -6.6
O=[N+]([O-])c1ccc(N=Cc2sc3ccccc3c2O)cc1 | 0.6 | -6.7 | -87.0 | -28.6 | -84.1*
SMILES | HIF act | Calb FLC | HSF-1 act | T cruzi repl | HSF1 inh
Cc1cc(NC(=O)C23CC4CC(C2)CC(n2cnc([N+](=O)[O-])n2)(C4)C3)no1 | -0.4 | -4.8 | 2.0 | 54.6* | 8.1
COc1cccc(CN(C)Cc2c(O)ccc3ccccc23)c1 | 0.5 | -1.3 | 97.4* | -10.7 | 80.5
CN(C(=O)CSc1nc(-c2ccc(C(C)(C)C)cc2)c(C#N)c(=O)[nH]1)C1CCCCC1 | 0.6 | 44.4 | 9.4 | 15.4 | -1.3
Brc1cc2c(cc1Cn1c(-c3cncs3)nc3ccccc31)OCO2 | 0.0 | -8.6 | 10.9 | 27.7 | 2.0
Cn1c(SCc2cccc(C(F)(F)F)c2)nnc1-c1ccco1 | 1.2 | -0.5 | 58.7* | 4.4 | 9.0
O=[N+]([O-])C(=C1Nc2ccccc2N1)/C(Cl)=C(/Cl)Br | 0.1 | -1.0 | -4.2 | -39.8 | 3.0
Cc1ccc(CNC(=O)[C@H](C)N2C(=O)N3CCc4c([nH]c5ccccc45)[C@@]3(C)C2=O)cc1 | -0.2 | 8.6 | 97.4* | 2.9 | 64.1
COc1ccc(C)cc1NC(=O)CN1CCN(C/C=C/c2ccccc2)CC1 | 0.1 | -22.8 | 2.6 | 45.6 | -9.4
CCOC(=O)C(=NCCCN1CCOCC1)NNc1cccc(C(F)(F)F)c1 | -1.6 | 129.4* | 8.6 | -7.7 | -2.4
CCOc1ccc2ncc(S(=O)(=O)c3ccc(C)cc3)c(N3CCC4(CC3)OCCO4)c2c1 | -0.6 | -1.0 | 103.5* | 30.3 | 41.3
Cc1ccccc1-c1nc(CS(=O)(=O)CC(=O)N2CCN(C)CC2)c(C)o1 | -0.2 | -4.6 | -16.4 | -5.8 | -6.8
COc1nc(Nc2cccc(C(F)(F)F)c2)nc(OC)n1 | 2.8 | -0.2 | 58.8* | 9.8 | 22.0
COc1ccc(NC(=O)CCOc2ccccc2C)cc1S(=O)(=O)N1CCCCC1 | -1.7 | 15.0 | -7.9 | 14.0 | -0.2
CCOc1ccc2nc(NC(=O)c3cnccn3)sc2c1 | 1.6 | -0.3 | 98.5* | -18.6 | 46.6
COc1ccc(-n2cc(-c3ccc(OC(F)F)cc3)[n+]3c2CCCCC3)cc1 | -0.2 | -23.0 | -1.0 | 59.4* | -7.4
CSc1nnc(NC(=O)c2nc(S(=O)(=O)Cc3ccccc3F)ncc2Cl)s1 | -1.9 | -7.0 | -24.8 | -20.8 | -21.8
Cc1noc(NS(=O)(=O)c2ccc(NC(=O)c3ccc(N4C(=O)c5ccccc5C4=O)cc3)cc2)c1C | -0.3 | 2.2 | 9.5 | -5.9 | -5.3
CCOC(=O)C(=Cc1cc(=O)c(OC)co1)C(=O)OCC | 1.3 | 93.8* | 94.4* | 10.8 | 80.2
CC(NO)/C(=N\O)c1cccs1 (stereo unspecified) | 0.5 | -8.0 | -57.3 | -8.2 | -51.2*
COCc1nnc(NC(=O)c2ccc(S(=O)(=O)N(CC(C)C)CC(C)C)cc2)o1 | 0.1 | -9.8 | -14.9 | -37.4 | -14.6
O=C(NCc1ccc(C(=O)O)cc1)OCc1ccccc1 | 0.9 | 1.6 | -63.8 | 2.4 | -54.1*
COc1c(Cl)cc(Cl)cc1C(=O)Nc1ccc(C(=O)O)cc1 | 0.2 | 36.5 | -3.0 | -27.9 | 1.6
Cn1cc(CN2CCCC(CNC(=O)c3ccc4c(c3)OCO4)C2)c2ccccc21 (stereo unspecified) | 0.0 | -13.2 | -6.6 | 66.5* | -2.6
Oc1cnc2ccccc2c1CN1CCOCC1 | -1.7 | 2.5 | 5.1 | 4.5 | 1.4
Fc1ccc(C2N(c3ccccc3)C(=S)N3CCCN23)cc1 (stereo unspecified) | 0.7 | 4.0 | -7.4 | -1.3 | -8.4
Cc1ccc(C)c(C(=O)CCC(=O)O)c1 | 0.1 | -4.7 | 7.5 | -9.1 | -0.2
Cc1nnc(NC(=O)c2nc(S(=O)(=O)Cc3ccccc3C)ncc2Cl)s1 | -3.4 | -2.1 | -83.0 | -7.9 | -77.5*
C=CCCC(=O)N1CCC(n2nccc2NC(=O)c2ccc(OC)cc2)CC1 | 1.2 | -13.9 | 9.8 | -22.5 | 2.5
